The values below come from ChEMBL document CHEMBL1142952, “Design, synthesis, and activity of 2-imidazol-1-ylpyrimidine derived inducible nitric oxide synthase dimerization inhibitors” (J Med Chem, 2007).

Active and inactive are the calls of the source. How the calls were made is not given here. Bounds are passed on as bounds.

Assay [1] concerns the target Nitric oxide synthase, inducible (Homo sapiens, UniProt P35228). As to the kind of experiment: Inhibition of cytokine-induced iNOS expressed in human A172 cells assessed as inhibition of NO formation. Type of assay: cell-based, A 172.
Assay [2] has as its system BSC-1. The assay can be described thus: Selectivity ratio, IC50 for ecNOS/IC50 for iNOS using vaccinia virus-induced system in BSC1 cells. The class given is cell-based. To be noted: Homo sapiens. The method in brief: (§1)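 For each compound, the IC50 against bcNOS (b/i) or ecNOS (e/i) is divided by the iNOS IC50 from the same BSC-1 vaccinia system.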
Assay [3] can be described thus: Inhibition of vaccinia virus system-induced human NOS expressed in BSC1 cells. Type of assay: cell-based. To be noted: bsc-1.
Assay [4] has as its system BSC-1. As to the kind of experiment: Selectivity ratio, IC50 for bcNOS/IC50 for iNOS using vaccinia virus-induced system in BSC1 cells. The class given is cell-based. Particulars: Homo sapiens. The method in brief:
as §1

The target of assay [5] is Nitric oxide synthase, inducible (Rattus norvegicus) (UniProt Q06518). As to the kind of experiment: Activity against rat cerebellum iNOS upto 1 uM.
Nitric oxide synthase, inducible (Rattus norvegicus), sequence (Q06518 whole entry): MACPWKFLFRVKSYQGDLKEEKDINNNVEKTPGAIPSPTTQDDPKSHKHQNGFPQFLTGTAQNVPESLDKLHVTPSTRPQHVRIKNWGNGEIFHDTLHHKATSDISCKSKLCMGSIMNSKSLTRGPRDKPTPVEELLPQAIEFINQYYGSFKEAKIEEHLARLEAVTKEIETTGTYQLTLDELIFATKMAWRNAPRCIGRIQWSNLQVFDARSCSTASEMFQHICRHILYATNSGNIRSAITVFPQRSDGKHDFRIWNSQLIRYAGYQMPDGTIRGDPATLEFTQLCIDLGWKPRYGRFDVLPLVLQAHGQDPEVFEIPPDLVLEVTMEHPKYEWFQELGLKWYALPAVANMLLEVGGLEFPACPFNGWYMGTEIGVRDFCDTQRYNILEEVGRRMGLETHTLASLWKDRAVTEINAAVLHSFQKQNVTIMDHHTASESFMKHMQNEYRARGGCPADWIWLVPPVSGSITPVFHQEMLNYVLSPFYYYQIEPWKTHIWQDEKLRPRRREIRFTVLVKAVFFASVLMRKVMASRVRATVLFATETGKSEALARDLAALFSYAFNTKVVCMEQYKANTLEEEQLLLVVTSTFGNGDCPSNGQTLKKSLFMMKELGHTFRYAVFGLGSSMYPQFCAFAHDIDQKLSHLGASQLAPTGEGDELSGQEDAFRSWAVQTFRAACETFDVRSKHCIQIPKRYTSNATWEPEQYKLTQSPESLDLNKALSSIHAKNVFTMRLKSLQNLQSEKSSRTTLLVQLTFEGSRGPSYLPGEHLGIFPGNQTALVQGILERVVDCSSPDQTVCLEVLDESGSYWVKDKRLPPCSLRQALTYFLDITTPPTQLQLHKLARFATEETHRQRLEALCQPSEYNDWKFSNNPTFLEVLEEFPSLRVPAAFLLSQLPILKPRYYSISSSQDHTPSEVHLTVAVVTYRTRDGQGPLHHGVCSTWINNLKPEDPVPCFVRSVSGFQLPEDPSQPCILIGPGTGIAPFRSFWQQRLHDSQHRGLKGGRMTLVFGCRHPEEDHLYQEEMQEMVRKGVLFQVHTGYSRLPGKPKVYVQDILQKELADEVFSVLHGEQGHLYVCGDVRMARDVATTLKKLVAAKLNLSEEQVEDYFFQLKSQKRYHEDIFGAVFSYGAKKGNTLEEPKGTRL

Nitric oxide synthase, inducible, sequence (P35228 whole entry): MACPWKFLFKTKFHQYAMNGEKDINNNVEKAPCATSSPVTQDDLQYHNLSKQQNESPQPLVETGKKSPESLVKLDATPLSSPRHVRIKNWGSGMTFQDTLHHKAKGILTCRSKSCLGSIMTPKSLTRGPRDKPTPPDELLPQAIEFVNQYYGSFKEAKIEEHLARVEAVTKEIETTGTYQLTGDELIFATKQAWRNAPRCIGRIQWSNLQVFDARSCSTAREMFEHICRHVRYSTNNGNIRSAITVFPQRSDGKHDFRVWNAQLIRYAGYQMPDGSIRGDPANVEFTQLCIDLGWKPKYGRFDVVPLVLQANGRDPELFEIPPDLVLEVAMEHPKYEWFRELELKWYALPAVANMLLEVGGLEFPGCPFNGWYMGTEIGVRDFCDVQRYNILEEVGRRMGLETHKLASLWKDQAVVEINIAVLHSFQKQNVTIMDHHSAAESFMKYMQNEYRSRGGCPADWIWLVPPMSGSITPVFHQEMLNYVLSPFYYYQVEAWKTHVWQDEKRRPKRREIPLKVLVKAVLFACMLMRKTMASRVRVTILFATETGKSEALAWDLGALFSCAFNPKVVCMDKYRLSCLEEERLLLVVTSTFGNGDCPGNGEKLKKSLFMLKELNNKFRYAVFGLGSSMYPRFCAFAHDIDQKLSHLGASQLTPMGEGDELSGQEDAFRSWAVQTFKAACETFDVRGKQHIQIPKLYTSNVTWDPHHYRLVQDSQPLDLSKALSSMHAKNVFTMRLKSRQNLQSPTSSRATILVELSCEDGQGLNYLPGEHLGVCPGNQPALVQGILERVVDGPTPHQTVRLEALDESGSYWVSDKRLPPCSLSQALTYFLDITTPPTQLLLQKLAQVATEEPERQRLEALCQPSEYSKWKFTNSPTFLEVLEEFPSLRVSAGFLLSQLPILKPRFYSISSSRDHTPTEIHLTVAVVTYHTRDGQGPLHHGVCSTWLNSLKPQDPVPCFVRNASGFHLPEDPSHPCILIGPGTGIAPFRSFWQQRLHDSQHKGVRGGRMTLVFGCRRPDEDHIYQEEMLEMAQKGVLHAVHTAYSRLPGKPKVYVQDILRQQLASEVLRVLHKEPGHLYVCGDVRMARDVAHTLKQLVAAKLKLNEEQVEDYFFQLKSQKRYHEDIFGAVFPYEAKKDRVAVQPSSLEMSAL

With `O=C(CC1CCCCN1c1ccnc(-n2ccnc2)n1)NCc1ccc(OC(F)(F)F)cc1` (stereo not given), the IC50 in assay [1] came out at 19 nM; in assay [3] it was 140 nM. Further, the Ratio IC50 came to 220 in the assay on BSC-1 [2] and 5 in the assay on BSC-1 [4]. The outcome in assay [5] was inactive.
Consider `O=C(CC1CN(C(=O)COCc2ccccc2)CCN1c1ccnc(-n2ccnc2)n1)NCc1ccc2c(c1)OCO2` (stereo not given), for which the half-inhibitory concentration (IC50) in assay [1] is 0.5 nM; in assay [3], 28 nM. The Ratio IC50 is 1220 in the assay with BSC-1 [2] and 11 in the assay with BSC-1 [4]. For the same compound, in assay [5], the result was inactive.
With `CC(=O)N1CCN(c2ccnc(-n3ccnc3)n2)C(CC(=O)NCc2ccc3c(c2)OCO3)C1` (stereo not given), the figures for the IC50 in assay [1] and in assay [3] were 1 nM and 320 nM, respectively. Besides, the Ratio IC50 in the assay with BSC-1 [2] is over 10; with BSC-1 [4], 3. Further, the result in assay [5] was inactive.
As to `O=C(CC1CN(Cc2ccco2)CCN1c1ccnc(-n2ccnc2)n1)NCc1ccc2c(c1)OCO2` (stereo not given), the IC50 in assay [1] was found to be 0.58 nM; in assay [3], 13 nM. In addition, the Ratio IC50 is 1100 in the assay on BSC-1 [2] and 2 with BSC-1 [4]. Further, in assay [5], the outcome was inactive.
As to `O=C(CC1CNCCN1c1ccnc(-n2ccnc2)n1)NCc1ccc2c(c1)OCO2` (stereo not given), the IC50 came out at 0.55 nM in assay [1] and 70 nM in assay [3]. The Ratio IC50 with BSC-1 [2] came out at 1200; with BSC-1 [4], 7. Further, the result in assay [5] was inactive.
Taken in the same sequence, the figures for `COc1ccc(CCNC(=O)CC2CCCCN2c2ccnc(-n3ccnc3)n2)cc1OC` (stereo not given) were 12 nM, 680 nM, 120, 1 and “inactive”.
For `O=C(CC1CN(C(=O)OCc2ccccc2)CCN1c1ccnc(-n2ccnc2)n1)NCc1ccc2c(c1)OCO2` (stereo not given), the figures for the 50% inhibitory concentration (IC50) in assay [1] and in assay [3] were 0.8 nM and 18 nM, respectively. Further, the figures for the Ratio IC50 in the assay with BSC-1 [2] and in the assay on BSC-1 [4] were 660 and 7, respectively. Also, the outcome in assay [5] was inactive.
As to `Cc1cc(N2CCN(Cc3ccccc3)C(CC(=O)NCc3ccc4c(c3)OCO4)C2)nc(-n2ccnc2)n1` (stereo not given), the half-inhibitory concentration (IC50) amounted to 25 nM in assay [1] and 160 nM in assay [3]. Moreover, the results for the Ratio IC50 in the assay with BSC-1 [2] and in the assay on BSC-1 [4] were 350 and 130, respectively. Further, in assay [5], the result was inactive.
For the compound `O=C(CC1CN(C(=O)NCc2ccccc2)CCN1c1ccnc(-n2ccnc2)n1)NCc1ccc2c(c1)OCO2` (stereo not given), the values for the half-inhibitory concentration (IC50) in assay [1] and in assay [3] were 0.96 nM and 72 nM, respectively. For the same compound, the Ratio IC50 in the assay with BSC-1 [2] is 490; in the assay with BSC-1 [4] it was 4. Moreover, the result in assay [5] was inactive.
Taken in the same sequence, the figures for `CCOC(=O)CN1CCN(c2ccnc(-n3ccnc3)n2)C(CC(=O)NCc2ccc3c(c2)OCO3)C1` (stereo not given) were 0.93 nM, 4.9 nM, 1700, 5 and “inactive”.
Taken in the same sequence, the figures for `COC(=O)N1CCN(c2cc(C)nc(-n3ccnc3)n2)CC1CC(=O)NCc1ccc2c(c1)OCO2` (stereo not given) were 5.4 nM, 420 nM, over 200, 50 and “inactive”.
In the case of `O=C(CC1CN(C(=O)c2ccco2)CCN1c1ccnc(-n2ccnc2)n1)NCc1ccc2c(c1)OCO2` (stereo not given), the results for the half-maximal inhibitory concentration (IC50) in assay [1] and in assay [3] were 0.67 nM and 48 nM, respectively. In addition, the values for the Ratio IC50 in the assay on BSC-1 [2] and with BSC-1 [4] were 1000 and 6, respectively. Further, in assay [5], the outcome was inactive.
Taken in the same sequence, the figures for `CN(C)c1ccc(CNC(=O)CC2CCCCN2c2ccnc(-n3ccnc3)n2)cc1` (stereo not given) were 66 nM, 245 nM, 86, 29 and “inactive”.
Turning to `O=C(CC1CN(C(=O)c2ccccc2)CCN1c1ccnc(-n2ccnc2)n1)NCc1ccc2c(c1)OCO2` (stereo not given), the IC50 in assay [1] was 0.5 nM; in assay [3], 85 nM. Moreover, the Ratio IC50 in the assay with BSC-1 [2] amounted to 220; with BSC-1 [4], 4. In assay [5], the result was inactive.

Usually IC50 stands for the concentration needed to halve the response being measured.
